ChEMBL document CHEMBL2429865, “Withaferin A, a steroidal lactone from Withania somnifera, induces mitotic catastrophe and growth arrest in prostate cancer cells” (2013)
Calls of active or inactive are those of the source.

What was measured:
[1] = target: T1, Serine/threonine-protein kinase Chk1 (Homo sapiens) (UniProt O14757); assay: Reduction in CHK1 phosphorylation at Ser345 in human PC3 cells at IC50 after 12 to 48 hrs by Western blotting analysis; assay type: cell-based; conditions: PC-3
T1 sequence (whole entry): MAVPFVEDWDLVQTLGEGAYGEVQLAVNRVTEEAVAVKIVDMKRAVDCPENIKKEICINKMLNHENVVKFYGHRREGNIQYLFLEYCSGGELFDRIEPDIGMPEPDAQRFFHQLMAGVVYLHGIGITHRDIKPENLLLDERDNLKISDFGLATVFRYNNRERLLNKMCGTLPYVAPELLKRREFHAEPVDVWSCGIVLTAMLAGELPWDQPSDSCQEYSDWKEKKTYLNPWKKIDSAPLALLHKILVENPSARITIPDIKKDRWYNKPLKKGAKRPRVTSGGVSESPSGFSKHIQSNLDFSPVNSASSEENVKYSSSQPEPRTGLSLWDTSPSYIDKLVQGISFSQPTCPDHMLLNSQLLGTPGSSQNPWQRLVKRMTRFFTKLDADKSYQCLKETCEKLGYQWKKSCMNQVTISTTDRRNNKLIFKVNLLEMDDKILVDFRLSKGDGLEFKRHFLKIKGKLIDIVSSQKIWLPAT

[2] = target: T2, M-phase inducer phosphatase 3 (Homo sapiens) (UniProt P30307); assay: Reduction in CDC25C phosphorylation at Ser216 in human PC3 cells at 1 uM after 12 to 24 hrs by Western blotting analysis; assay type: cell-based; conditions: PC-3
T2 sequence (whole entry): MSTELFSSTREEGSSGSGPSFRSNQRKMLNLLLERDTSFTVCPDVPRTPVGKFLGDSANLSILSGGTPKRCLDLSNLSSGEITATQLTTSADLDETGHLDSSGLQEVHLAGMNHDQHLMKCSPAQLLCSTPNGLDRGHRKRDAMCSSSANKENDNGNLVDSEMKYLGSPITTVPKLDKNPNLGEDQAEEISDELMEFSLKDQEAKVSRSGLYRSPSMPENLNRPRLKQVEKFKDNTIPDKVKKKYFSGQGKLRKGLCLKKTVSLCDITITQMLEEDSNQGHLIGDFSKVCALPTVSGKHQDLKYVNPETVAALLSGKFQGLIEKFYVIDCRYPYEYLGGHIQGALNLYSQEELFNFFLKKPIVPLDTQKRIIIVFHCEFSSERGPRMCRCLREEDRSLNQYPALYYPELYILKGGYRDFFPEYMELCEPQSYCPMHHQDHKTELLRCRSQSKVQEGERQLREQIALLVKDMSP
How it was run: (§1)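 PC-3 cells are treated with 1 μM for various times. Lysates are made in M-PER buffer with protease inhibitor cocktail, and 25 μg protein is immunoblotted for pWee1 (Ser642), Wee1, pCdc2 (Tyr15), Cdc25C (Ser216) and Myt-1, with β-actin as loading control.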

PC-3 [3] = assay: Growth inhibition of human PC3 cells assessed as loss of cell viability after 24 hrs by trypan blue exclusion assay; assay type: functional, cell-based
How it was run: (§2)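 PC-3 (DMEM) and DU-145 (RPMI-1640) cells, with 10% heat-inactivated FBS, are seeded at 3×10⁵ cells/well, cultured 24 h, then exposed to 0.5, 1, 2, 3 and 4 μM for 24 h at 37°C, 5% CO₂. DMSO is ≤0.002%. Viable cells are counted by trypan blue exclusion on a hemocytometer and expressed as % of DMSO control. IC50 is calculated. Mean ± SEM of three independent experiments.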

PC-3 [4] = assay: Effect on 14-3-3 protein expression in human PC3 cells at IC50 after 12 to 48 hrs by Western blotting analysis; assay type: functional, cell-based
[5] = target: Cyclin-dependent kinase 1/cyclin B1 (Homo sapiens) (UniProt P06493+P14635); assay: Activation of Cdc2/cyclin B in human PC3 cells; assay type: cell-based; conditions: PC-3
How it was run: (§3)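 Lysates of vehicle- or drug-treated PC-3 cells are diluted in kinase buffer and added to wells precoated with recombinant Cdc25C substrate. Phosphorylation is started with Mg2+ and ATP. Phospho-Cdc25C Ser216 is detected with an HRP-conjugated antibody and TMB colour with stop reagent. The Cdc2-cyclin B1 line uses a parallel kit of the same format.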

[6] = target: Cyclin-dependent kinase 1 (Homo sapiens) (UniProt P06493); assay: Reduction in CDC2 phosphorylation at Tyr15 in human PC3 cell cytoplasm at 1 uM after 24 hrs by immunofluorescence assay; conditions: PC-3
How it was run: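 PC-3 cells on coverslips at 60% confluence are treated with drug or DMSO for 24 h. They are fixed in 4% paraformaldehyde, permeabilized with 0.2% Triton X-100, and immunostained for pCdc2 (Tyr15) with Alexa Fluor secondary and DAPI counterstain. Images are taken by fluorescence/confocal microscopy.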

[7] = target: T1, Serine/threonine-protein kinase Chk1 (Homo sapiens); assay: Activation of Chk1 in human PC3 cells assessed as phosphorylation of CDC25C at Ser216; assay type: cell-based; conditions: PC-3; how it was run: as §3
PC-3 [8] = assay: Downregulation of cyclin E2 protein expression in human PC3 cells at IC50 after 12 to 48 hrs by Western blotting analysis; assay type: functional, cell-based
[9] = target: Wee1-like protein kinase (Homo sapiens) (UniProt P30291); assay: Induction of Wee1 phosphorylation at Ser642 in human PC3 cells at 1 uM after 12 to 24 hrs by Western blotting analysis; assay type: cell-based; conditions: PC-3; how it was run: as §1
PC-3 [10] = assay: Mitotic arrest in human PC3 cells assessed as accumulation of phosphorylated histone H3 in nucleus by DAPI staining-based confocal microscopic analysis; assay type: functional, cell-based
How it was run: (§4)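 PC-3 cells on coverslips are grown to 60% confluence and treated for 24 h. They are fixed in 4% paraformaldehyde for 20 min at room temperature, permeabilized with 0.2% Triton X-100 for 20 min, and immunostained for pH3 (Ser10), Aurora B or α-tubulin with Alexa Fluor secondaries, rhodamine-phalloidin and DAPI. Imaging is by laser scanning confocal microscopy.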

DU-145 [11] = assay: Induction of cell cycle arrest in human DU145 cells assessed as accumulation at G2/M phase at 1 uM after 48 hrs by propidium iodide staining-based flow cytometry (reference value: 22%); assay type: functional
PC-3 [12] = assay: Mitotic arrest in human PC3 cells assessed as punctate distribution of Aurora B in centromeric region of chromosomes by DAPI staining-based confocal microscopic analysis; assay type: functional, cell-based; how it was run: as §4
[13] = target: Serine/threonine-protein kinase Chk2 (Homo sapiens) (UniProt O96017); assay: Reduction in CHK2 phosphorylation at Thr68 in human PC3 cells at IC50 after 12 to 48 hrs by Western blotting analysis; assay type: cell-based; conditions: PC-3
[14] = target: Cyclin-dependent kinase 1 (Homo sapiens) (UniProt P06493); assay: Reduction in CDC2 phosphorylation at Tyr15 in human PC3 cells at 1 uM after 12 to 24 hrs by Western blotting analysis; assay type: cell-based; conditions: PC-3; how it was run: as §1
PC-3 [15] = assay: Induction of cell cycle arrest in human PC3 cells assessed as accumulation at G2/M phase at 1 uM after 48 hrs by propidium iodide staining-based flow cytometry (reference value: 25.3%); assay type: functional
DU-145 [16] = assay: Growth inhibition of human DU145 cells assessed as loss of cell viability after 24 hrs by trypan blue exclusion assay; assay type: functional, cell-based; how it was run: as §2
[17] = target: Aurora kinase B (Homo sapiens) (UniProt Q96GD4); assay: Induction of Aurora B-mediated histone H3 phosphorylation at Ser10 in human PC3 cells after 12 to 48 hrs by Western blotting analysis; assay type: cell-based; conditions: PC-3
[18] = target: Tubulin alpha (Homo sapiens) (UniProt P0DPH7+P68366+Q71U36+P68363+Q9BQE3+Q6PEY2+A6NHL2+Q9NY65); assay: Inhibition of tubulin-alpha (unknown origin) polymerization by fluorescence-based assay; assay type: protein assay; conditions: TDE = time-dependent effect
DU-145 [19] = assay: Induction of cell cycle arrest in human DU145 cells assessed as accumulation at G2/M phase at 1 uM after 24 hrs by propidium iodide staining-based flow cytometry (reference value: 22%); assay type: functional
PC-3 [20] = assay: Cell cycle arrest in human PC3 cells assessed as accumulation at G2/M phase at 1 uM after 8 hrs by propidium iodide staining-based flow cytometry; assay type: functional
DU-145 [21] = assay: Cell cycle arrest in human DU145 cells assessed as accumulation at G2/M phase at 1 uM after 8 hrs by propidium iodide staining-based flow cytometry; assay type: functional
PC-3 [22] = assay: Upregulation of p21 mRNA expression in human PC3 cells at IC50 after 12 to 48 hrs by SYBR green staining-based RT-PCR analysis; assay type: functional, cell-based
PC-3 [23] = assay: Downregulation of Myt-1 protein expression in human PC3 cells at 1 uM after 12 to 48 hrs by Western blotting analysis; assay type: functional, cell-based; how it was run: as §1
PC-3 [24] = assay: Downregulation of cyclin A2 protein expression in human PC3 cells at IC50 after 12 to 48 hrs by Western blotting analysis; assay type: functional, cell-based
PC-3 [25] = assay: Mitotic arrest in human PC3 cells assessed as defect in depolymerization of tubulin-alpha by DAPI staining-based confocal microscopic analysis; assay type: functional, cell-based; how it was run: as §4
PC-3 [26] = assay: Downregulation of cyclin B1 protein expression in human PC3 cells at IC50 after 12 to 48 hrs by Western blotting analysis; assay type: functional, cell-based
PC-3 [27] = assay: Upregulation of p21 protein expression in human PC3 cells at IC50 after 12 to 48 hrs by Western blotting analysis; assay type: functional, cell-based
PC-3 [28] = assay: Upregulation of Aurora B protein expression in human PC3 cells at IC50 after 12 to 48 hrs by Western blotting analysis; assay type: functional, cell-based
PC-3 [29] = assay: Mitotic arrest in human PC3 cells assessed as distorted spindles and curving microtubule array by DAPI staining-based confocal microscopic analysis; assay type: functional, cell-based; how it was run: as §4
PC-3 [30] = assay: Induction of cell cycle arrest in human PC3 cells assessed as accumulation at G2/M phase at 1 uM after 24 hrs by propidium iodide staining-based flow cytometry (reference value: 28.3%); assay type: functional

Sequence of Cyclin-dependent kinase 1 (Homo sapiens) (P06493 whole entry, looked up): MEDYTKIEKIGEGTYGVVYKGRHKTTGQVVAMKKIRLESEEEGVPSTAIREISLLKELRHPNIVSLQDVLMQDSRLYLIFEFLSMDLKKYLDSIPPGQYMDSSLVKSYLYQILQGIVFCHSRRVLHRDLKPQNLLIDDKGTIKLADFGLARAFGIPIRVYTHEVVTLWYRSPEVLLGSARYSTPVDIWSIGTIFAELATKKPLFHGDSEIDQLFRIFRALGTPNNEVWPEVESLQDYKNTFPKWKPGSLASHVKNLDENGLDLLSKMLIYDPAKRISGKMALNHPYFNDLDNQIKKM
Sequence of Wee1-like protein kinase (Homo sapiens) (P30291 whole entry, looked up): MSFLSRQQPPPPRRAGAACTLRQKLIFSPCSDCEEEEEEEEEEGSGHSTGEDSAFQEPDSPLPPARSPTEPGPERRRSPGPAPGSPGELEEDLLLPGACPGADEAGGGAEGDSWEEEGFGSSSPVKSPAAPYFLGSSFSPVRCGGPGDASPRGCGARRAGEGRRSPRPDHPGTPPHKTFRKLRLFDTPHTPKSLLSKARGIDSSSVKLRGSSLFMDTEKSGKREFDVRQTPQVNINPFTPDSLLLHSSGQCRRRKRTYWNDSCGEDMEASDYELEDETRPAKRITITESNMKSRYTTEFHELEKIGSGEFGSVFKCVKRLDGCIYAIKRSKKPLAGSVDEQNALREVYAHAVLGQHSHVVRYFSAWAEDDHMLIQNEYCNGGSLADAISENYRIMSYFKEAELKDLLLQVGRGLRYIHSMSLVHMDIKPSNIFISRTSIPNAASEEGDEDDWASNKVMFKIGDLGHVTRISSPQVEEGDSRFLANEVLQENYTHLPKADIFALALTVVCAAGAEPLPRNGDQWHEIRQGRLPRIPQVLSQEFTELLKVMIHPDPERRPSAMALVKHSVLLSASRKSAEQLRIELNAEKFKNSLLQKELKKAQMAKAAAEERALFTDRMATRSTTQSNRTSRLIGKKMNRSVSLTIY
Sequence of Aurora kinase B (Homo sapiens) (Q96GD4 whole entry): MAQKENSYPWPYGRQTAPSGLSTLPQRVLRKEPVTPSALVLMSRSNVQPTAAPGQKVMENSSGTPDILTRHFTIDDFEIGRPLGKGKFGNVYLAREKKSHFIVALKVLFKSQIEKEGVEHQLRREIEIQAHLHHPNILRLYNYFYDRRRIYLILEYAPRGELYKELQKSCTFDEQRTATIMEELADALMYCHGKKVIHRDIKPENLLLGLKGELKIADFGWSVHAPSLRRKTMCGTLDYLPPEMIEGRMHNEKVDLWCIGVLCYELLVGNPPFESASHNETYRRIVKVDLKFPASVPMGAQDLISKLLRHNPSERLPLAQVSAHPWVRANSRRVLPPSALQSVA
Sequence of Serine/threonine-protein kinase Chk2 (Homo sapiens) (O96017 whole entry): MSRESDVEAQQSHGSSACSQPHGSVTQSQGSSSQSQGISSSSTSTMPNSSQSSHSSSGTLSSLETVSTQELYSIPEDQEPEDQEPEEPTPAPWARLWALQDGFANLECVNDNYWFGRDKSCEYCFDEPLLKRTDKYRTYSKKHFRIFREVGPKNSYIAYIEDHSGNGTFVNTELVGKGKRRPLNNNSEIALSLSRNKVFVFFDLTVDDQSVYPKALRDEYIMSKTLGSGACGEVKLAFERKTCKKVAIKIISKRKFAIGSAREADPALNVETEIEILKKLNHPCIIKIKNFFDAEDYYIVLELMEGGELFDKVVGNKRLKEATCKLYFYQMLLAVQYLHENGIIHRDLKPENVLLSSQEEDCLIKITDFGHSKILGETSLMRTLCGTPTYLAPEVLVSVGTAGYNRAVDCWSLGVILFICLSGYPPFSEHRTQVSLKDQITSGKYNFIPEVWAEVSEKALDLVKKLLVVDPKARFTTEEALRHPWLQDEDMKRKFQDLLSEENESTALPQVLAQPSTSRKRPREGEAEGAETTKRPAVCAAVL
Sequence of Cyclin-dependent kinase 1/cyclin B1 (Homo sapiens) (P06493 whole entry, looked up): as the sequence (P06493 whole entry, looked up) above
Sequence of Cyclin-dependent kinase 1/cyclin B1 (Homo sapiens) (P14635 whole entry, looked up): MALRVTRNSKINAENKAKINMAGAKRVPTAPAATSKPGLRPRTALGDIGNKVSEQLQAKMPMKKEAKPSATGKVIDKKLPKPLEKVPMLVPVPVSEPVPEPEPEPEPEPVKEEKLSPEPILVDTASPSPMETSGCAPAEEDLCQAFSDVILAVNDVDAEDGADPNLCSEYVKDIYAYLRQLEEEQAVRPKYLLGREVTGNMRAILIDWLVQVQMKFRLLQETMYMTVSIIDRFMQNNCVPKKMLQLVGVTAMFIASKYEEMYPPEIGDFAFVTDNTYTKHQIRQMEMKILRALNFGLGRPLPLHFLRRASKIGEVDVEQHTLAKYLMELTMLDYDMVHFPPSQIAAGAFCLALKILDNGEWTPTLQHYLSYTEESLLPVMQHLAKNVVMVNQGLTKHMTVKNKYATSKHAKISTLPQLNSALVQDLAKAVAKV

CC1=C(CO)C(=O)O[C@@H]([C@@H](C)[C@H]2CC[C@H]3[C@@H]4C[C@H]5O[C@]56[C@@H](O)C=CC(=O)[C@]6(C)[C@H]4CC[C@]23C)C1 [WITHAFERIN A]
60.7%: Activity (PC-3 [15])
inactive: Activity (PC-3 [4]) | Activity [5] | Activity [7]
36.75%: Activity (DU-145 [19])
62.7%: Activity (PC-3 [30])
active: Activity [1] | Activity [2] | growth inhibition (GI) (PC-3 [3]) Dose-dependent effect | Activity [6] | Activity (PC-3 [8]) | Activity [9] | Activity (PC-3 [10]) | Activity (PC-3 [12]) | Activity [13] | Activity [14] | growth inhibition (GI) (DU-145 [16]) Dose-dependent effect | Activity [17] | inhibition [18] tde | Activity (PC-3 [20]) | Activity (DU-145 [21]) | Activity (PC-3 [22]) | Activity (PC-3 [23]) | Activity (PC-3 [24]) | Activity (PC-3 [25]) | Activity (PC-3 [26]) | Activity (PC-3 [27]) | Activity (PC-3 [28]) | Activity (PC-3 [29])
24.75%: Activity (DU-145 [11])
